Assay results from ChEMBL document CHEMBL5576140, “Computational Design of Pore-Forming Peptides with Potent Antimicrobial and Anticancer Activities” (J Med Chem, 2024).
Activity calls are given as the source filed them. No cut-off for these calls is given here.

What was measured:
[1] = Toxicity against reconstructed human skin model assessed as tissue viability at 50 uM incubated for 1 hr followed by compound washout measured after 42 hrs by MTT assay; format: tissue-based, Skin of body; conditions: read-out: Activity
Procedure, shortened: (§1)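 Reconstructed human epidermis with stratum corneum, per OECD TG 439 skin irritation guideline. Tissues exposed 1 h to peptide at 50 μM, then 42 h post-treatment incubation. Viability read by MTT. Controls were SDS and melittin.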

[2] = Toxicity against reconstructed human skin model assessed as irritation at 50 uM incubated for 1 hr followed by compound washout measured after 42 hrs by MTT assay; format: tissue-based, Skin of body; procedure, shortened: as §1
Pseudomonas aeruginosa [3] = assay: Depolarization of cytoplasmic membrane in Pseudomonas aeruginosa PAO1 at MIC measured for 45 mins by DiSC3-(5) dye based assay; format: functional, organism-based
Procedure, shortened: (§2)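 Bacteria loaded with membrane-potential dye DiSC3-(5), then treated with peptide at its MIC for the respective strain; depolarization read as rise in dye fluorescence; polymyxin B and levofloxacin as reference antibiotics.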

[4] = Stability in human serum assessed as half life at 10 mg/ml by UPLC-MS analysis; format: ADME, cell-free
Procedure, shortened: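 Peptides dissolved in PBS and incubated in 25% human serum. Intact peptide remaining followed over time to at least 6 h; half-life taken as time to 50% stability.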

Klebsiella pneumoniae [5] = assay: Depolarization of cytoplasmic membrane in Klebsiella pneumoniae ATCC 13883 at MIC measured for 45 mins by DiSC3-(5) dye based assay; format: functional, organism-based; procedure, shortened: as §2
Acinetobacter baumannii [6] = assay: Induction of outer membrane permeabilization in Acinetobacter baumannii ATCC 19606 measured for 20 mins by NPN uptake assay; format: functional, organism-based
Staphylococcus aureus [7] = assay: Antimicrobial activity against Staphylococcus aureus NE163 harboring single transposon insertion mutation in aureolysin at 30 uM incubated for 18 hrs relative to control; format: functional
Procedure, shortened: (§3)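 CA-MRSA USA300 LAC derivative JE2 and single transposon insertion mutants derived from JE2, each lacking an extracellular protease gene, were exposed to peptides up to 30 μM. The read-out was percent growth inhibition. Peptides were dissolved in PBS, and tests were run in triplicate.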

Pseudomonas aeruginosa [8] = assay: Induction of outer membrane permeabilization in Pseudomonas aeruginosa PAO1 measured for 20 mins by NPN uptake assay; format: functional, organism-based
Procedure, shortened: (§4)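 Outer-membrane permeabilization of Gram-negative bacteria read as rise in fluorescence of the lipophilic dye NPN, which enters only when outer-membrane integrity is compromised. Peptides applied at their MIC against the respective strain; polymyxin B and levofloxacin as reference antibiotics. Triplicates.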

Staphylococcus aureus [9] = assay: Antimicrobial activity against Staphylococcus aureus NE1506 harboring single transposon insertion mutation in V8 protease at 30 uM incubated for 18 hrs relative to control; format: functional; procedure, shortened: as §3
Enterococcus faecium = assay: Depolarization of cytoplasmic membrane in Enterococcus faecium ATCC 700221 at MIC measured for 45 mins by DiSC3-(5) dye based assay; format: functional, organism-based; procedure, shortened: as §2
Staphylococcus aureus [10] = assay: Depolarization of cytoplasmic membrane in Staphylococcus aureus ATCC 12600 at MIC measured for 45 mins by DiSC3-(5) dye based assay; format: functional, organism-based; procedure, shortened: as §2
[11] = Toxicity in neutropenic CD-1 mouse deep thigh infection model infected with Acinetobacter baumannii ATCC 19606 assessed as body weight change at 0.18 mg/kg, ip measured after 4 days; format: organism-based; conditions: in vivo, 96 h, time 4 day
Procedure, shortened: (§5)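 Neutropenic mice infected intramuscularly in the right thigh with 10⁶ cells per mL of A. baumannii ATCC 19606. […] Body weight monitored for toxicity. Euthanasia 4 days post-infection (day 8). n = 6 per group, from three inocula.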

[12] = Hemolytic activity against human RBC incubated for 1 hr by microplate reader analysis; format: toxicity, cell-based, Erythrocyte; conditions: red blood cells (erythrocytes)
Procedure, shortened: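 Human red blood cells exposed to peptides up to 50 μM; hemolysis measured, IC50 derived where reached.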

Escherichia coli [13] = assay: Depolarization of cytoplasmic membrane in Escherichia coli ATCC 11775 at MIC measured for 45 mins by DiSC3-(5) dye based assay; format: functional, organism-based; procedure, shortened: as §2
Staphylococcus aureus [14] = assay: Antimicrobial activity against Staphylococcus aureus NE934 harboring single transposon insertion mutation in staphopain B at 30 uM incubated for 18 hrs relative to control; format: functional; procedure, shortened: as §3
Staphylococcus aureus [15] = assay: Antimicrobial activity against Staphylococcus aureus NE1740 harboring single transposon insertion mutation in staphopain A at 30 uM incubated for 18 hrs relative to control; format: functional; procedure, shortened: as §3
Acinetobacter baumannii [16] = assay: Depolarization of cytoplasmic membrane in Acinetobacter baumannii ATCC 19606 at MIC measured for 45 mins by DiSC3-(5) dye based assay; format: functional, organism-based; procedure, shortened: as §2
Acinetobacter baumannii [17] = assay: Anti-infective activity against Acinetobacter baumannii ATCC 19606 infected in neutropenic CD-1 mouse deep thigh infection model assessed as reduction in bacterial load at 0.18 mg/kg, ip measured after 4 days; format: functional, organism-based; conditions: time 4.0 day
Procedure, shortened: (§6)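 Neutropenic mice infected intramuscularly in right thigh with 10⁶ cells per mL A. baumannii ATCC 19606; single intraperitoneal peptide dose at 10× MIC; bacterial load determined 4 days after treatment (euthanized day 8); n = 6 per group from three inocula; one-way ANOVA with Dunnett's test versus untreated.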

Klebsiella pneumoniae [18] = assay: Induction of outer membrane permeabilization in Klebsiella pneumoniae ATCC 13883 measured for 20 mins by NPN uptake assay; format: functional, organism-based; procedure, shortened: as §4
Escherichia coli [19] = assay: Induction of outer membrane permeabilization in Escherichia coli ATCC 11775 measured for 20 mins by NPN uptake assay; format: functional, organism-based
Mus musculus [20] = assay: Induction of wound healing activity in immunosuppressed Balb/c mouse excisional dorsal wound infection model infected with Acinetobacter baumannii NCTC 13301 assessed as reduction in necrosis of epidermal tissue at wound edges at about 10 mg/kg treated for 7 days once daily; format: functional, organism-based; conditions: time 7.0 day
[21] = Toxicity in neutropenic CD-1 mouse deep thigh infection model infected with Acinetobacter baumannii ATCC 19606 assessed as body weight change at 0.17 mg/kg, ip measured after 4 days; format: organism-based; conditions: in vivo, 96 h, time 4 day; procedure, shortened: as §5
[22] = Toxicity in immunosuppressed Balb/c mouse excisional dorsal wound infection model infected with Acinetobacter baumannii NCTC 13301 assessed as body weight loss at about 10 mg/kg treated for 7 days once daily measured after 45 days; format: organism-based; conditions: in vivo, 1080 h, time 45 day
Procedure, shortened: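 Excisional dorsal wound model in immunosuppressed mice infected with 5 × 10⁴ cells per mL of A. baumannii. Treated, PBS-treated and untreated groups were compared. Body weight and survival were followed for 45 days.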

Lipid bilayer = assay: Induction of pore formation in POPC/POPG SLBs at 1 uM measured for 2 hrs by real-time AFM analysis; conditions: filed as activator
Procedure, shortened: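 Real-time AFM topography of supported lipid bilayers of POPC:POPG 1:1 mol/mol, checked defect-free and vesicle-free before peptide addition. P:L 1:500, final peptide 1 μM. Images at 1 × 1 μm², 400 × 400 nm² and 200 × 200 nm², height scale 2 nm. Pores followed over 2 h.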

Acinetobacter baumannii [23] = assay: Antimicrobial activity against Acinetobacter baumannii CIP7010 incubated for 16 to 20 hrs; format: functional; conditions: time 16-20 hrs
Procedure, shortened: (§7)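 Broth microdilution assay. MIC was taken as the lowest peptide concentration that inhibited visible growth of the bacteria. Peptides were dissolved in PBS, and experiments were run in triplicate.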

Acinetobacter baumannii [24] = assay: Anti-infective activity against Acinetobacter baumannii ATCC 19606 infected in neutropenic CD-1 mouse deep thigh infection model assessed as reduction in bacterial load at 0.17 mg/kg, ip measured after 4 days; format: functional, organism-based; conditions: time 4.0 day; procedure, shortened: as §6
Mus musculus [25] = assay: Induction of wound healing activity in immunosuppressed Balb/c mouse excisional dorsal wound infection model infected with Acinetobacter baumannii NCTC 13301 assessed as reduction in wound expansion at about 10 mg/kg treated for 7 days once daily; format: functional, organism-based; conditions: time 7.0 day
Escherichia coli [26] = assay: Antimicrobial activity against Escherichia coli ATCC 25922 incubated for 18 to 20 hrs by broth microdilution assay; format: functional; conditions: time 18-20 hrs; procedure, shortened: as §7
Mus musculus [27] = assay: Induction of wound healing activity in immunosuppressed Balb/c mouse excisional dorsal wound infection model infected with Acinetobacter baumannii NCTC 13301 assessed as decrease in serocellular crust at about 10 mg/kg treated for 7 days once daily measured after 20 days; format: functional, organism-based; conditions: time 20.0 day
Acinetobacter baumannii [28] = assay: Antimicrobial activity against colistin/meropenem-resistant Acinetobacter baumannii GSAB 164 incubated for 18 to 20 hrs by broth microdilution assay; format: functional; conditions: time 18-20 hrs; procedure, shortened: as §7
[29] = Toxicity in immunosuppressed Balb/c mouse excisional dorsal wound infection model infected with Acinetobacter baumannii NCTC 13301 assessed as decrease in animal survival at about 10 mg/kg treated for 7 days once daily measured after 45 days; format: organism-based; conditions: in vivo, 1080 h, time 45 day
Escherichia coli [30] = assay: Antimicrobial activity against Escherichia coli TOP10 at pH 6 to 8; format: functional, organism-based
Procedure, shortened: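 E. coli TOP10 broth microdilution with growth medium at pH 8 and pH 6; MIC taken as lowest concentration inhibiting visible growth.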

| Substance | viability at 1 h, 50 µM [1] | Activity [2] | Activity (Pseudomonas aeruginosa [3]) | half-life at 10 mg/ml [4] | Activity (Klebsiella pneumoniae [5]) | Activity (Acinetobacter baumannii [6]) | inhibition at 30 µM (Staphylococcus aureus [7]) | Activity (Pseudomonas aeruginosa [8]) | inhibition at 30 µM (Staphylococcus aureus [9]) | Activity (Enterococcus faecium) | Activity (Staphylococcus aureus [10]) | IC50 at 1 h [12] | Activity (Escherichia coli [13]) | inhibition at 30 µM (Staphylococcus aureus [14]) | inhibition at 30 µM (Staphylococcus aureus [15]) | Activity (Acinetobacter baumannii [16]) | Activity (Klebsiella pneumoniae [18]) | Activity (Escherichia coli [19]) | other results |
| --- | --- | --- | --- | --- | --- | --- | --- | --- | --- | --- | --- | --- | --- | --- | --- | --- | --- | --- | --- |
| H-KKKKKLKKILKKLFQFINQLDNQLQDIKKKKK-OH | 100% | Non-Toxic | Active | > 360 min | Active | inactive | < 45% | Active | < 45% | Active | Active | > 50 µM | Active | < 45% | < 45% | Active | Active | Active | Activity [11]: Non-Toxic; Activity (Acinetobacter baumannii [17]): inactive |
| H-KKKKLKKILKKLFQFINQLDNQLQDIKKKK-NH2 | 100% | Non-Toxic | Active | > 360 min | Active | inactive | < 45% | Active | < 45% | Active | Active | > 50 µM | Active | < 45% | < 45% | Active | Active | Active | Activity (Mus musculus [20]): Active; Activity [21]: Non-Toxic; Activity [22]: Toxic; Activity (Lipid bilayer): Active; MIC (Acinetobacter baumannii [23]): 0.5 µM; Activity (Acinetobacter baumannii [24]): inactive; Activity (Mus musculus [25]): Active; MIC (Escherichia coli [26]): 1 µM; Activity (Mus musculus [27]): inactive; MIC (Acinetobacter baumannii [28]): 1 µM; Activity [29]: Toxic; Activity (Escherichia coli [30]): Active |
